Assay results from article PMC9307089 (Journal of medicinal chemistry, 2021).
Where two headings read alike, the source gives them in different places. Blank lines part the entries; values can stand above or below the molecule they belong to. Numbered stars: 1 amine (or outer) side, 2 acyl side, 3 side chain; on linkers, the order of the positions; unused ones are H or OH. Square brackets hold non-standard residues; d marks the D form. Peptide text beside a SMILES is read from it. X1 = N=C(N)NCCC[C@H](N[*:1])C(=O)c1nc2ccc(C(=O)[*:2])cc2s1

Tests used:
[1] = Mouse plasma protein binding; assay type: in vitro ADME
[2] = Mouse pharmacokinetics, IP dosing; settings: for duration of compound exposure (detectable compound) in plasma: monitored for 24 h
HCC827 cells = assay: Pro-HGF-mediated wound healing; assay type: cell-based; settings: HCC827, inhibitor 10 μM, 24 h
Summary of the method: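 HCC827 monolayers were grown to confluence, serum-starved overnight and scratched. Cells were then pre-incubated 30 min with test compound (10 μM) and stimulated with HGF or pro-HGF for 24 h. Plates were stained with crystal violet and wound closure imaged; data average n=3.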

[3] = Tolerability in mice, daily IP for 7 days; assay type: in vivo
matriptase = target: T1, matriptase (Homo sapiens, UniProt Q9Y5Y6); assay: Proteolytic processing of recombinant pro-HGF by matriptase; assay type: biochemical; settings: pro-HGF 10 ng, matriptase 1 nM, one hour
T1 sequence (Q9Y5Y6 1-855): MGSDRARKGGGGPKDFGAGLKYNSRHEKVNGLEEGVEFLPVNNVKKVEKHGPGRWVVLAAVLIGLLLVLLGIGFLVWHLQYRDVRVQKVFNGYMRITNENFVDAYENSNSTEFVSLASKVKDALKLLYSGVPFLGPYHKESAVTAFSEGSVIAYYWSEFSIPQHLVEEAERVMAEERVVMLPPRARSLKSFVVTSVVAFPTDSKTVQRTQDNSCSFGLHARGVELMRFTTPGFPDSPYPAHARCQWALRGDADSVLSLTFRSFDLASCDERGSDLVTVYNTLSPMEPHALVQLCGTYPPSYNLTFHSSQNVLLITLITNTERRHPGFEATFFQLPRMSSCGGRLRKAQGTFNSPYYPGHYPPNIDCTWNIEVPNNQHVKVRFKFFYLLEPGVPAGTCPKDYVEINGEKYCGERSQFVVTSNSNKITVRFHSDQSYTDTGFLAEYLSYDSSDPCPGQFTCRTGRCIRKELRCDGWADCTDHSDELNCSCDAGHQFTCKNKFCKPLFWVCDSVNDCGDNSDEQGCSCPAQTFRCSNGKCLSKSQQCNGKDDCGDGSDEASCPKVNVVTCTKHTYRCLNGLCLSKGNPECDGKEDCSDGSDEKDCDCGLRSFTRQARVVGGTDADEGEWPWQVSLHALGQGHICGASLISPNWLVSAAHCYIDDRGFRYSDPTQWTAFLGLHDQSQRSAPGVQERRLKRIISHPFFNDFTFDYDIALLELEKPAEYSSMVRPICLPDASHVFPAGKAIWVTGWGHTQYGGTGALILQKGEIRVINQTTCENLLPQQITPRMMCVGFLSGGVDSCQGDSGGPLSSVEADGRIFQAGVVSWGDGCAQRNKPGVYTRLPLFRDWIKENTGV
Summary of the method: (§1)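 Recombinant pro-HGF (10 ng) was incubated 1 h with matriptase (1 nM), hepsin (10 nM) or HGFA (5 nM), with or without test compound. Products were immunoblotted with a polyclonal antibody detecting pro-HGF and the alpha and beta chains of active HGF. Active HGF was run as positive control.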

HGFA = target: T2, HGFA (Homo sapiens, UniProt Q04756); assay: Proteolytic processing of recombinant pro-HGF by HGFA; assay type: biochemical; settings: pro-HGF 10 ng, HGFA 5 nM, one hour
T2 sequence (Q04756 373-655): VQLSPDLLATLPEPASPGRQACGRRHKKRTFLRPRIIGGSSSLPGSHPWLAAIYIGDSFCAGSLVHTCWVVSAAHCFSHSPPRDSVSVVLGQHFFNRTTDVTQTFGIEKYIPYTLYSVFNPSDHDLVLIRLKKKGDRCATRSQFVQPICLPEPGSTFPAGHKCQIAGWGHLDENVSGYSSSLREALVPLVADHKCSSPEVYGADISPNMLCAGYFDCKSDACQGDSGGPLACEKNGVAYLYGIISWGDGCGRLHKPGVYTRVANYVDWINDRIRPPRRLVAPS
Summary of the method: as §1

hepsin = hepsin (Homo sapiens, UniProt P05981); assay: Proteolytic processing of recombinant pro-HGF by hepsin; assay type: biochemical; settings: pro-HGF 10 ng, hepsin 10 nM, one hour
Summary of the method: as §1

EBC-1 lung cancer cells [4] = assay: Cell viability, pro-HGF-mediated resistance to MET inhibitor JNJ-38877605; assay type: cell-based; settings: JNJ-38877605 25 nM, pro-HGF 100 ng/ml, inhibitor 1 μM, 48 h
Summary of the method: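 EBC-1 cells pre-incubated 24 h with pro-HGF (100 ng/ml), with or without test compound (1μM), then treated with MET kinase inhibitor JNJ-38877605 (25nM). Viability read by CellTiterGlo after 48 hrs. Means±S.E.M., n=3. One-way ANOVA with Dunnett's multiple comparison test against JNJ plus pro-HGF treated cells.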

thrombin = thrombin (Homo sapiens, UniProt P00734); assay: Chromogenic kinetic enzyme assay, thrombin; assay type: biochemical
[5] = In vitro stability in mouse plasma; assay type: in vitro ADME
[6] = In vitro stability in human plasma; assay type: in vitro ADME
[7] = target: T3, recombinant serine protease domain of HGFA (Homo sapiens, UniProt Q04756); assay: Fluorescent kinetic enzyme inhibition assay, HGFA; assay type: biochemical
T3 sequence (Q04756 408-646 limits assumed): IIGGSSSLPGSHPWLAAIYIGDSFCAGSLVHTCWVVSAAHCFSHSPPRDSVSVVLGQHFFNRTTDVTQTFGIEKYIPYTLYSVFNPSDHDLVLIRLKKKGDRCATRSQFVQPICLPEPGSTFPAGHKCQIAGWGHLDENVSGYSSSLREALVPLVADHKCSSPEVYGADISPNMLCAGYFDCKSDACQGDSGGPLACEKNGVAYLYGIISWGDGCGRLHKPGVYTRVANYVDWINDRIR

H596 lung cancer cells = assay: Pro-HGF-mediated growth of H596 cells in vitro; assay type: cell-based; settings: pro-HGF 50 ng/ml; JNJ 500 nM, nafamostat […], ZFH7116 10 μM
HCC827 lung cancer cells = assay: Cell viability, pro-HGF-mediated resistance to gefitinib; assay type: cell-based; settings: gefitinib 20 nM, pro-HGF 100 ng/ml, inhibitor 0.1-1 μM, 72 h
Summary of the method: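 HCC827 cells (EGFR exon-19 E746–A750 deletion) were exposed to gefitinib (20 nM), with or without pro-HGF (100 ng/ml), and test compound (0.1–1 μM) as indicated. Viability was read by crystal violet staining after 72 h. Data are means ± S.E.M. of n=3–5, analysed by one-way ANOVA with Dunnett's test against cells given gefitinib plus pro-HGF.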

EBC-1 lung cancer cells [8] = settings: previous finding; cited from earlier work
[9] = read-out: Thrombin IC50, chromogenic substrate S2238

Sequence of hepsin (P05981 whole entry): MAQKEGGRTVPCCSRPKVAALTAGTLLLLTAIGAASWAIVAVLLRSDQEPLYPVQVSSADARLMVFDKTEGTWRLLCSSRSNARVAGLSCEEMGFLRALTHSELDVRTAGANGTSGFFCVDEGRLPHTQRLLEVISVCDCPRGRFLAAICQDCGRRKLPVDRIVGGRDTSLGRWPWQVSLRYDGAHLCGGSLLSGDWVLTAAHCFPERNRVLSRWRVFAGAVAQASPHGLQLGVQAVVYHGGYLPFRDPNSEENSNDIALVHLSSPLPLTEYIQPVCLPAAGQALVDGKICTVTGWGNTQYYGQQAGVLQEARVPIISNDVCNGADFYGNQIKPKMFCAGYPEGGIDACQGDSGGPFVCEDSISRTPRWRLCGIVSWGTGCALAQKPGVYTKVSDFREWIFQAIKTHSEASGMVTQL

Compound: CC(=O)N[C@H]1CCCCNC(=O)C[C@@H](C(=O)N[C@@H](CCCNC(=N)N)C(=O)c2nc3ccccc3s2)NC(=O)[C@H](CC(C)C)NC1=O [Compound 15, Ac-cyclo(KLD)-R-ketobenzothiazole]
- Mouse PPB (% free) [1]: 85.3 % free

Compound: CC(=O)N[C@H]1CC(=O)NCCCC[C@@H](C(=O)N[C@@H](CCCNC(=N)N)C(=O)c2nc3ccccc3s2)NC(=O)[C@H](CC(C)C)NC1=O [Compound 18, Ac-cyclo(DLK)-R- ketobenzothiazole]
- pro-HGF-mediated wound closure (HCC827 cells): significantly inhibited
- tolerated dose [3]: up to 20 mg/kg
- Mouse PPB (% free) [1]: 28.6 % free
- inhibition of pro-HGF activation by matriptase (matriptase): potently inhibited
- inhibition of pro-HGF activation by HGFA (HGFA): did not inhibit
- inhibition of pro-HGF activation by hepsin (hepsin): potently inhibited
- pro-survival activity of pro-HGF in JNJ-38877605-treated EBC-1 cells (EBC-1 lung cancer cells [4]): blocked the pro-survival activity of pro-HGF
- AUC in mice (in words) ([2]; IP 20 mg/kg): high
- duration of compound exposure above IC50s ([2]; IP 20 mg/kg): 24 h
- duration of compound exposure (detectable compound) in plasma ([2]; IP 20 mg/kg): > 24 h

Compound: CC(=O)N[C@H]1CC(=O)NCCCC[C@@H](C(=O)N[C@@H](CCCNC(=N)N)C(=O)c2nc3ccccc3s2)NC(=O)CNC1=O [Compound 22, Ac-cyclo(DGK)-R- ketobenzothiazole]
- IC50 (thrombin; [9]): > 20 µM

Compound: CC(=O)N[C@H]1CC(=O)NCCCC[C@@H](C(=O)N[C@@H](CCCNC(=N)N)C(=O)c2nc3ccccc3s2)NC(=O)[C@H](CC(N)=O)NC1=O [Compound 25, Ac-cyclo(DNK)-R- ketobenzothiazole]
- IC50 (thrombin; [9]): > 20 µM

Compound: CC(=O)N[C@H]1CC(=O)NCCCC[C@@H](C(=O)N[C@@H](CCCNC(=N)N)C(=O)c2nc3ccccc3s2)NC(=O)[C@H](CCC(N)=O)NC1=O [Compound 26, Ac-cyclo(DQK)-R- ketobenzothiazole]
- IC50 (thrombin; [9]): > 20 µM

Compound: CC(=O)N[C@H]1CC(=O)NCCCC[C@@H](C(=O)N[C@@H](CCCNC(=N)N)C(=O)c2nc3ccccc3s2)NC(=O)[C@H](Cc2ccccc2)NC1=O [Compound 29, Ac-cyclo(DFK)-R- ketobenzothiazole]
- AUC in mice (in words) ([2]; IP 20 mg/kg): comparable to 18

Compound: CC(=O)N[C@H]1CC(=O)NCCCC[C@@H](C(=O)N[C@@H](CCCNC(=N)N)C(=O)c2nc3ccccc3s2)NC(=O)[C@H](Cc2ccc(O)cc2)NC1=O [Compound 30, Ac-cyclo(DYK)-R- ketobenzothiazole]
- IC50 (thrombin; [9]): > 20 µM

Compound: CC(=O)N[C@@H](CO)C(=O)N[C@@H](CCCCN)C(=O)N[C@@H](CC(C)C)C(=O)N[C@@H](CCCNC(=N)N)C(=O)c1nc2ccc(C(=O)N[C@H](C(N)=O)C(C)C)cc2s1 [Compound 31] (Ac-SKL[X1]V-NH2)
- pro-HGF-mediated wound closure (HCC827 cells): significantly inhibited
- pro-HGF-mediated growth of H596 cells (H596 lung cancer cells): blocked the growth-promoting activity of pro-HGF
- Mouse PPB (% free) [1]: 16.7 % free
- pro-survival effect of pro-HGF in gefitinib-treated HCC827 cells (HCC827 lung cancer cells): blocked the pro-survival effects of pro-HGF
- inhibition of pro-HGF activation by matriptase (matriptase): potently inhibited
- inhibition of pro-HGF activation by HGFA (HGFA): potently inhibited
- inhibition of pro-HGF activation by hepsin (hepsin): potently inhibited
- pro-survival activity of pro-HGF in JNJ-38877605-treated EBC-1 cells (EBC-1 lung cancer cells [4]): blocked the pro-survival activity of pro-HGF

Compound: Cn1cc(-c2ccc3nnc(C(F)(F)c4ccc5ncccc5c4)n3n2)cn1 [JNJ-38877605]
- pro-HGF-mediated growth of H596 cells (H596 lung cancer cells): inhibited the pro-HGF-mediated growth of H596 cells

Compound: N=C(N)Nc1ccc(C(=O)Oc2ccc3cc(C(=N)N)ccc3c2)cc1 [Nafamostat]
- pro-HGF-mediated growth of H596 cells (H596 lung cancer cells): inhibited the pro-HGF-mediated growth of H596 cells

Compound: CC1CN(CC2CCN(Cc3ccccc3)CC2)C(=O)N(c2cccc(C(=N)N)c2)C1.O=C(O)C(F)(F)F (stereo not shown) [SRI31215]
- HGF-mediated survival of MET-amplified cancer cells upon MET inhibition (EBC-1 lung cancer cells [8]): inhibited

More lines, now with the values ahead:

- Mouse PPB (% free) [1]: 18.4 % free
- duration of compound exposure (detectable compound) in plasma ([2]; IP 20 mg/kg): ≤ 8 h
Compound: CC(=O)N[C@H]1CCCCNC(=O)CC[C@@H](C(=O)N[C@@H](CCCNC(=N)N)C(=O)c2nc3ccccc3s2)NC(=O)[C@H](CC(C)C)NC1=O [Compound 16, Ac-cyclo(KLE)-R-ketobenzothiazole]

- Mouse PPB (% free) [1]: 25.9 % free
Compound: CC(=O)N[C@H]1CCCCNC(=O)CC[C@@H](C(=O)N[C@@H](CCCNC(=N)N)C(=O)c2nc3ccccc3s2)NC(=O)[C@H](CCCNC(=N)N)NC1=O [Compound 17, Ac-cyclo(KRE)-R- ketobenzothiazole]

- IC50 (thrombin): > 20 µM
- half-life [5]: 2.62 h
- Mouse PPB (% free) [1]: 6.0 % free
- half-life [6]: > 4.82 h
- IC50 [7]: > 20 µM
- duration of compound exposure (detectable compound) in plasma ([2]; IP 20 mg/kg): ≤ 8 h
- half-life ([2]; mouse, plasma, ip, 20 mg/kg): < 0.5 h
Compound: CC(=O)N[C@H]1CCC(=O)NCCCC[C@@H](C(=O)N[C@@H](CCCNC(=N)N)C(=O)c2nc3ccccc3s2)NC(=O)[C@H](CC(C)C)NC1=O [Compound 19, Ac-cyclo(ELK)-R- ketobenzothiazole]

- IC50 (thrombin; [9]): > 20 µM
Compound: CC(=O)N[C@H]1CC(=O)NCCCC[C@@H](C(=O)N[C@@H](CCCNC(=N)N)C(=O)c2nc3ccccc3s2)NC(=O)[C@H](C)NC1=O [Compound 23, Ac-cyclo(DAK)-R- ketobenzothiazole]

- IC50 (thrombin; [9]): > 20 µM
Compound: CC(=O)N[C@H]1CC(=O)NCCCC[C@@H](C(=O)N[C@@H](CCCNC(=N)N)C(=O)c2nc3ccccc3s2)NC(=O)[C@H](C(C)C)NC1=O [Compound 24, Ac-cyclo(DVK)-R- ketobenzothiazole]

- IC50 (thrombin; [9]): > 20 µM
Compound: CC(=O)N[C@H]1CC(=O)NCCCC[C@@H](C(=O)N[C@@H](CCCNC(=N)N)C(=O)c2nc3ccccc3s2)NC(=O)[C@H]([C@@H](C)O)NC1=O [Compound 27, Ac-cyclo(DTK)-R- ketobenzothiazole]
